From ChEMBL document CHEMBL1949512, “RO4383596, an orally active KDR, FGFR, and PDGFR inhibitor: synthesis and biological evaluation” (Bioorg Med Chem, 2005)

Legend:
[1] = molecular target: Vascular endothelial growth factor receptor 2 (Homo sapiens, UniProt P35968); test: Inhibition of human recombinant EE-tagged intracellular domain of KDR using biotin-EEEEYFELVAKKKK as substrate by HTRF assay
[2] = molecular target: Fibroblast growth factor receptor (Homo sapiens, UniProt P22607+P11362+P22455+P21802); test: Inhibition of human recombinant GST-tagged intracellular domain of FGFR using biotin-EEEEYFELV as substrate by HTRF assay
[3] = molecular target: Tyrosine-protein kinase Fyn (Homo sapiens, UniProt P06241); test: Inhibition of Fyn by IMAP assay
How it was run: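 IMAP fluorescence-polarisation assay: kinase activity read as phosphorylated fluorescent peptide substrate binding preferentially to immobilised metal beads. Reactions run with ATP at three times the Km.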

[4] = molecular target: T1, Serine/threonine-protein kinase Sgk1 (Homo sapiens, UniProt O00141); test: Inhibition of SGK
T1 sequence (O00141 whole entry): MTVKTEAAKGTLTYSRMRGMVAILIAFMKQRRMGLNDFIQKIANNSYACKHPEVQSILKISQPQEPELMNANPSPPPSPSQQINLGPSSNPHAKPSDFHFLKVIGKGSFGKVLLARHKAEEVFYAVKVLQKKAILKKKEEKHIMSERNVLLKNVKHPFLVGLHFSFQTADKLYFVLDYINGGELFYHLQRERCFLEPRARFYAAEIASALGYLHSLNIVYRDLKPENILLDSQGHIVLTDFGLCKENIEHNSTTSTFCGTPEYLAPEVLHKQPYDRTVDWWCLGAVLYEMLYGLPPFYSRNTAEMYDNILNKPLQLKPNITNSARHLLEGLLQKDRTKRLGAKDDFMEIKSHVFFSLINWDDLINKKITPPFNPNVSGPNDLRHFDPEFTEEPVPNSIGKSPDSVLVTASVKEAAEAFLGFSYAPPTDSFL

[5] = molecular target: Protein kinase C delta type (Homo sapiens, UniProt Q05655); test: Inhibition of PKCdelta by IMAP assay
How it was run: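 IMAP fluorescence-polarization assay, in which phosphorylated fluorescent peptide substrates bind immobilized metal beads. Reactions ran at ATP three times Km.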

[6] = tested on: RKO; test: Antiproliferative activity against human RKO cells
[7] = Clearance in athymic nude mouse at 10 mg/kg, iv; format: ADME, organism-based; parameters: dose 10 mg/kg, route intravenous; details: in vivo
How it was run: (§1)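 Athymic nude mice received one dose, either iv 10 mg/kg in 2% DMA/10% PEG400/88% of 40% HPBCD in water, or po 50 mg/kg in 2% Klucel LF/0.1% Tween 80. Retro-orbital or terminal cardiac blood was drawn from 1 min (iv) or 5 min (po) to 24 h into EDTA. Plasma was analysed by LC-MS/MS. Composite parameters were obtained by non-compartmental analysis, with AUC extrapolated to infinity.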

[8] = AUC in athymic nude mouse at 10 mg/kg, iv; format: ADME, organism-based; parameters: dose 10 mg/kg, route intravenous; details: plasma; how it was run: as §1
[9] = Volume of distribution at steady state in athymic nude mouse at 10 mg/kg, iv; format: ADME, organism-based; parameters: dose 10 mg/kg, route intravenous; details: in vivo, read-out: Vdss
How it was run: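 Athymic nude mice given single 10 mg/kg iv dose in 2% DMA, 10% PEG400, 88% of 40% HPBCD in water, 0.2 mL. Blood at 1, 5, 15, 30 min and 1, 2, 4, 8, 16, 24 h; EDTA plasma, LC-MS/MS. Composite Vdss by non-compartmental analysis.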

[10] = Half life in athymic nude mouse at 10 mg/kg, iv; format: ADME, organism-based; parameters: dose 10 mg/kg, route intravenous; details: in vivo; how it was run: as §1
[11] = Oral bioavailability in athymic nude mouse at 50 mg/kg; format: ADME, organism-based; details: in vivo; how it was run: as §1
[12] = AUC in Wistar rat at 5 mg/kg, iv; format: ADME, organism-based; parameters: dose 5 mg/kg, route intravenous; details: plasma
How it was run: (§2)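 Wistar rats received one dose, either iv 5 mg/kg via femoral arterial catheter (2% DMA/10% PEG400/88% of 40% HPBCD) or po 50 mg/kg (2% Klucel LF/0.1% Tween 80). Blood came from an implanted jugular catheter, up to 24 h (iv) or 48 h (po), into EDTA. Plasma LC-MS/MS; individual non-compartmental parameters were averaged.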

[13] = Cmax in Wistar rat at 50 mg/kg, po; format: ADME, organism-based; parameters: dose 50 mg/kg, route oral; details: in vivo; how it was run: as §2
[14] = AUC in Wistar rat at 50 mg/kg, po; format: ADME, organism-based; parameters: dose 50 mg/kg, route oral; details: plasma; how it was run: as §2
[15] = Oral bioavailability in Wistar rat at 50 mg/kg; format: ADME, organism-based; details: in vivo; how it was run: as §2
[16] = tested on: Mus musculus; test: Dose normalized AUC in C57/BL6 mouse at 25 mg/kg, po bid for 5 days; format: ADME, organism-based; parameters: dose 25 mg/kg, route oral; details: in vivo, 120 h
How it was run: (§3)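 Female C57/BL6 mice were dosed orally twice daily for 5 days with a suspension in 2% Klucel LF/0.1% Tween 80 in water. Six mice per dose were split into two subgroups of three, each sampled at alternate time points. Retro-orbital blood was taken at 0, 1, 4 and 8 h post-dose into EDTA, and plasma was analysed by LC-MS/MS. Parameters come from mean concentrations; AUC0–8h by linear trapezoidal rule; Cmax and Tmax as observed.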

[17] = Tmax in C57/BL6 mouse at 25 mg/kg, po bid for 5 days; format: ADME, organism-based; parameters: dose 25 mg/kg, route oral; details: in vivo; how it was run: as §3
[18] = tested on: Mus musculus; test: Dose normalized AUC in C57/BL6 mouse at 50 mg/kg, po bid for 5 days; format: ADME, organism-based; parameters: dose 50 mg/kg, route oral; details: in vivo, 120 h; how it was run: as §3
[19] = AUC in C57/BL6 mouse at 100 mg/kg, po bid for 5 days; format: ADME, organism-based; parameters: dose 100 mg/kg, route oral; details: plasma; how it was run: as §3
[20] = tested on: Mus musculus; test: Dose normalized AUC in C57/BL6 mouse at 100 mg/kg, po bid for 5 days; format: ADME, organism-based; parameters: dose 100 mg/kg, route oral; details: in vivo, 120 h; how it was run: as §3
[21] = Tmax in C57/BL6 mouse at 100 mg/kg, po bid for 5 days; format: ADME, organism-based; parameters: dose 100 mg/kg, route oral; details: in vivo; how it was run: as §3
[22] = AUC in […] mouse at 100 mg/kg, po; format: ADME, organism-based; parameters: dose 100 mg/kg, route oral; details: plasma
How it was run: (§4)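 A separate group of female mice received one 100 mg/kg oral dose. Median PK parameters were calculated for that cohort.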

[23] = tested on: Mus musculus; test: Dose normalized AUC in […] mouse at 100 mg/kg, po; format: ADME, organism-based; parameters: dose 100 mg/kg, route oral; details: in vivo; how it was run: as §4
[24] = Cmax in […] mouse at 100 mg/kg, po; format: ADME, organism-based; parameters: dose 100 mg/kg, route oral; details: in vivo; how it was run: as §4
[25] = Tmax in […] mouse at 100 mg/kg, po; format: ADME, organism-based; parameters: dose 100 mg/kg, route oral; details: in vivo; how it was run: as §4
[26] = tested on: Mus musculus; test: Antiangiogenic activity in C57/BL6 mouse cornea assessed as inhibition of VEGF-induced angiogenesis at 25 mg/kg, po bid for 7 days by corneal pocket assay relative to control; format: functional; details: 168 h
How it was run: (§5)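 VEGF-impregnated pellets were implanted in corneas of female C57/BL6 mice aged 5–7 weeks. Oral twice-daily dosing started the same day and ran 7 days. The area of vascularization was then quantitated relative to animals given vehicle (2% Klucel LF, 0.1% Tween 80 in water).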

[27] = tested on: Mus musculus; test: Antiangiogenic activity in C57/BL6 mouse cornea assessed as inhibition of VEGF-induced angiogenesis at 100 mg/kg, po bid for 7 days by corneal pocket assay relative to control; format: functional; details: 168 h; how it was run: as §5
[28] = tested on: Mus musculus; test: Antiangiogenic activity in C57/BL6 mouse cornea assessed as inhibition of bFGF-induced angiogenesis at 25 mg/kg, po bid for 5 days by corneal pocket assay relative to control; format: functional; details: 120 h
How it was run: (§6)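 bFGF-impregnated pellets were implanted in corneas of female C57/BL6 mice aged 5–7 weeks. Oral dosing twice daily began the same day for 5 days. The neovascularized area was quantitated against vehicle-treated animals (2% Klucel LF, 0.1% Tween 80 in water).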

[29] = tested on: Mus musculus; test: Antiangiogenic activity in C57/BL6 mouse cornea assessed as inhibition of bFGF-induced angiogenesis at 50 mg/kg, po bid for 5 days by corneal pocket assay relative to control; format: functional; details: 120 h; how it was run: as §6

Chain of Vascular endothelial growth factor receptor 2 (P35968 whole entry, the tested form may be a part): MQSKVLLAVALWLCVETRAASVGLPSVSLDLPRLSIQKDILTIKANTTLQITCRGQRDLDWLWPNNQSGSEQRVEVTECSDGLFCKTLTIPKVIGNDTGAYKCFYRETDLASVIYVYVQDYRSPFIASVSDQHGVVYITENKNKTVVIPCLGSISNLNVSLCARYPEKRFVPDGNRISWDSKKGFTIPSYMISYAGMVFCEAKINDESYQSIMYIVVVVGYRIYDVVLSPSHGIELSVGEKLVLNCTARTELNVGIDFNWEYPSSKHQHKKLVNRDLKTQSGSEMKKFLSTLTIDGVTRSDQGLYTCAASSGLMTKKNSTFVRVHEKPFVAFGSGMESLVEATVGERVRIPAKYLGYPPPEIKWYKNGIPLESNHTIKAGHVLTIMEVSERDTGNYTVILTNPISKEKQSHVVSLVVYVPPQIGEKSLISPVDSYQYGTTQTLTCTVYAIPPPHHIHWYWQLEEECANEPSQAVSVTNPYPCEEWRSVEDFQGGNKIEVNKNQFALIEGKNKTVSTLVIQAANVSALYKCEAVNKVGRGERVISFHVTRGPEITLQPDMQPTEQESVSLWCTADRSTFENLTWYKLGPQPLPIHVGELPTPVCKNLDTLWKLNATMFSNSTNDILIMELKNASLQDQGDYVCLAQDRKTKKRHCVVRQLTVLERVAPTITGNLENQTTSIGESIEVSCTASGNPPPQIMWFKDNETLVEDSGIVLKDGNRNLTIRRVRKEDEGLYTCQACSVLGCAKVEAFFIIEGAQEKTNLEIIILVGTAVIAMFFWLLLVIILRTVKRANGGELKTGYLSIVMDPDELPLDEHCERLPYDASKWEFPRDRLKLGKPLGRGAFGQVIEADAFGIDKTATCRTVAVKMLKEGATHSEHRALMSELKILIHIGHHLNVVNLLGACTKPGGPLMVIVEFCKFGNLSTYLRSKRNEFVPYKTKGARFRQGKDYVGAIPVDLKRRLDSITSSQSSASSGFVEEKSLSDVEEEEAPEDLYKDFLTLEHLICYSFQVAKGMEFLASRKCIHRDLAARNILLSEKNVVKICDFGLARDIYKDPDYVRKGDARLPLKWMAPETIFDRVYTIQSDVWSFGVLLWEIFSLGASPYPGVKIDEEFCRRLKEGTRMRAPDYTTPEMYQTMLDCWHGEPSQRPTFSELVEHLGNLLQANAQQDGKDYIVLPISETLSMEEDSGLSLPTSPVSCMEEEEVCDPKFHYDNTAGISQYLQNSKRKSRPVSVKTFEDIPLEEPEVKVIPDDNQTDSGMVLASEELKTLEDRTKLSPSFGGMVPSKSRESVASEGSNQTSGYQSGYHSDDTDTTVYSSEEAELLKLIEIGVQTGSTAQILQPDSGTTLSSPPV
Chain of Tyrosine-protein kinase Fyn (P06241 whole entry): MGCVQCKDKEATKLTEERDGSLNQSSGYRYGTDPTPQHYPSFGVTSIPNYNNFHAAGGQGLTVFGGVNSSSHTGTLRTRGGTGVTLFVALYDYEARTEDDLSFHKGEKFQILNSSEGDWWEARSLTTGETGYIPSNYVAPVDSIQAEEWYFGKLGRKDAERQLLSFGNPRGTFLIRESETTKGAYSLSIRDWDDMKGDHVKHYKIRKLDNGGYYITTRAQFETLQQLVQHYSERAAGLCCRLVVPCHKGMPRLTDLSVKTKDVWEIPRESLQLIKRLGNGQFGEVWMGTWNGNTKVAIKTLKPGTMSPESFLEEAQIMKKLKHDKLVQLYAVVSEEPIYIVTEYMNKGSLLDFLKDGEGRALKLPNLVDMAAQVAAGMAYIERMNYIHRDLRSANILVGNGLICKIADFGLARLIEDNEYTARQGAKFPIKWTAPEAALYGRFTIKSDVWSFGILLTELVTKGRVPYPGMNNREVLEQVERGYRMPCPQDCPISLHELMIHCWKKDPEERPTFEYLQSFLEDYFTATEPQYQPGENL
Chain of Protein kinase C delta type (Q05655 whole entry): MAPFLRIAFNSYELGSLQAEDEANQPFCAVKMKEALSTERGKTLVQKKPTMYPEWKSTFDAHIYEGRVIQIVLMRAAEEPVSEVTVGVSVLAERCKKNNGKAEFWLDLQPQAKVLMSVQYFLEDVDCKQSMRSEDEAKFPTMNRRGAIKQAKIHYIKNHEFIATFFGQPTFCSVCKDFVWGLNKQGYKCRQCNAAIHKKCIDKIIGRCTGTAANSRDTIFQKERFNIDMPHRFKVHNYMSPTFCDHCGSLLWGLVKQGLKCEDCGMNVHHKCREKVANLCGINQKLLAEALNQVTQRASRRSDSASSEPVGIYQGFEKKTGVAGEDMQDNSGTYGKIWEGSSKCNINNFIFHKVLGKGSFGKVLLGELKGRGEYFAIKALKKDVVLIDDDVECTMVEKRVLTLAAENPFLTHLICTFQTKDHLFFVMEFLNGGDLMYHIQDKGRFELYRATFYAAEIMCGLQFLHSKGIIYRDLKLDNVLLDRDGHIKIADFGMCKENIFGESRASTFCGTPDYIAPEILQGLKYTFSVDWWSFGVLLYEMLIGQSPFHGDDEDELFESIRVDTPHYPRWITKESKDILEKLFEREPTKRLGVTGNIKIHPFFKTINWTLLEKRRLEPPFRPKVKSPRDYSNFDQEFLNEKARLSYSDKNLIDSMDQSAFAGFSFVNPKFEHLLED

COc1ccc(N2Cc3cnc(Nc4ccccc4)nc3N([C@@H]3CC[C@@H](O)C3)C2=O)cc1 (racemic)
IC50 [1]: 44 nM
IC50 [2]: 29 nM
IC50 [3]: 322 nM
IC50 [4]: > 125000 nM
IC50 [5]: > 125000 nM
IC50 [6]: 2300 nM
clearance [7]: 15.1 mL/min/kg
AUC [8]: 11100 ng·h/mL
Vd [9]: 1.9 L/kg
half-life [10]: 180 min
bioavailability [11]: 93%
AUC [12]: 4010 ng·h/mL
Cmax [13]: 7180 ng/mL
AUC [14]: 26500 ng·h/mL
bioavailability [15]: 65%
AUC/dose [16]: 1199 ng·h/mL/mg/kg
Tmax [17]: 30 min
AUC/dose [18]: 1510 ng·h/mL/mg/kg
AUC at 120 h [19]: 150000 ng·h/mL
AUC/dose [20]: 1458 ng·h/mL/mg/kg
Tmax [21]: 30 min
AUC [22]: 146000 ng·h/mL
AUC/dose [23]: 1458 ng·h/mL/mg/kg
Cmax [24]: 37600 ng/mL
Tmax [25]: 30 min
inhibition in vivo at 25 mg/kg [26]: 81%
inhibition in vivo at 100 mg/kg [27]: 99%
inhibition in vivo at 25 mg/kg [28]: 72%
inhibition in vivo at 50 mg/kg [29]: 80%
